Data: PMC11342405 (Bioorganic & medicinal chemistry, 2024)
“Also recorded” adds a separate entry of the source.

Tests used:
HEK-293 cells = test: Anti-proliferative MTT assay, non-cancerous HEK-293 cells; assay type: cell-based; settings: Homo sapiens, HEK293, 72 h, read-out: HEK-293 IC50
In short: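 HEK-293 cells grown in DMEM with 10% FBS and 1% penicillin/streptomycin, seeded at 2.5 x 10^4 cells/well and allowed 24 h before dosing. Compound (DMSO stock) given at increasing concentrations for 72 h at 37 °C, 5% CO2. MTT (5.4 mg/mL dye solution) was added for 3 h, formazan dissolved in DMSO, and absorbance read at 570 nm. Replicates 6-8; IC50 derived from concentration-response data.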

gankyrin [1] = target: T1, gankyrin (Homo sapiens, UniProt O75832); test: Circular dichroism of gankyrin; assay type: binding; settings: 10 μM gankyrin, 1-100 μM compound, 25 °C
T1 sequence (O75832 1-226): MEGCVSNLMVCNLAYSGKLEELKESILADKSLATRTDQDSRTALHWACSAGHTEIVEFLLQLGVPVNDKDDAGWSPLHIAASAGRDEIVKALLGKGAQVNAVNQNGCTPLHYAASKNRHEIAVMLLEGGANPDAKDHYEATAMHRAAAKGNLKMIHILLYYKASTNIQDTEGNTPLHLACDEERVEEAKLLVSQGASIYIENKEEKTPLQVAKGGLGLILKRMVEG
In short: (§1)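 Recombinant His-tagged protein was expressed in E. coli LOBSTR BL21(DE3) (0.5 mM IPTG, 37 °C, 16 h) and Ni-affinity purified. The tag was removed with TEV, followed by a second HisTrap pass and gel filtration if needed. 10 μM protein in 25 mM Tris, 50 mM NaCl, pH 7.4, alone or with 1, 10 or 100 μM compound. Spectra 195–260 nm in a 1 mm quartz cuvette, six accumulations, 25 °C; α-helical content monitored; triplicate samples.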

ANKRA2 = target: T2, ANKRA2 (Homo sapiens, UniProt Q9H9E1); test: Circular dichroism of ANKRA2; assay type: binding; settings: 10 μM ANKRA2, 1-100 μM compound, 25 °C
T2 sequence (Q9H9E1 152-313 limits assumed): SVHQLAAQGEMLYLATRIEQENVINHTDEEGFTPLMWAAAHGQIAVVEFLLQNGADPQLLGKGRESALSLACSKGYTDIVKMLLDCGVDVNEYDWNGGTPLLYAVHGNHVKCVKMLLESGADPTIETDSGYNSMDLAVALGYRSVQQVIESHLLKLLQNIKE
In short: as §1

gankyrin [2] = target: T1, gankyrin; test: Cellular thermal shift assay; assay type: cell-based; settings: HuH6 cells treated at anti-proliferative IC50 for 5 h, 50-65 °C
In short: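 HuH6 cells were exposed to test compound (0.25% DMSO final) or DMSO alone for 5 h, harvested, split into six aliquots and heated at 50, 53, 56, 59, 62 or 65 °C. Lysis was in RIPA with protease/phosphatase inhibitors, 60 min on ice. 15 μg protein was run on reducing SDS-PAGE, transferred to PVDF and probed for gankyrin, with β-actin as reference; HRP secondary and ECL detection.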

HuH6 cells = test: Cell cycle analysis by flow cytometry in HuH6 cells; assay type: cell-based; settings: 3.3 μM, 72 h, vs DMSO
In short: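 HuH6 cells in 10 cm dishes were exposed to test compound or vehicle (0.25% DMSO final) for 72 h. Cells were harvested in cold PBS, normalized, fixed in 70% ethanol at −20 °C overnight, then stained with PI/RNase for 30 min at 37 °C. DNA content was measured by flow cytometry. Mean ± SD, n = 3; one-way ANOVA, P < 0.05 significant.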

[3] = tested on: Rb, p53 and gankyrin levels in HuH6 cells; test: Western blot analysis of TSP levels in HuH6 cells; assay type: cell-based; settings: 48 h
In short: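 HuH6 cells in 10 cm dishes were exposed to varying compound concentrations (0.25% DMSO final) or DMSO only for 48 h. Cells were harvested in cold PBS and lysed in RIPA with protease/phosphatase inhibitors, 60 min on ice. 15 μg protein was resolved under reducing conditions, transferred to PVDF and probed for p53, Rb and gankyrin, with cyclophilin as reference; HRP secondaries, ECL detection. Run in duplicate.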

COC(=O)c1ccc(C(=O)NCCCNC(=O)c2ccc(C(=O)OC)cc2)cc1 [Compound 10d, Dimethyl 4,4'-((propane-1,3-diylbis(azanediyl))bis(carbonyl))dibenzoate]
IC50 (HEK-293 cells): > 50 µM
effect on gankyrin secondary structure / 3D fold (CD spectra) (gankyrin [1]): reduction in secondary structure content; also recorded: significant loss of gankyrin structural integrity
effect on ANKRA2 secondary structure / 3D fold (CD spectra) (ANKRA2): no changes in secondary structure content; also recorded: no significant global structure change

COC(=O)c1ccc(NC(=O)CCC(=O)Nc2ccc(C(=O)OC)cc2)cc1 [Compound 13d, Dimethyl 4,4'-(succinylbis(azanediyl))dibenzoate]
gankyrin thermal stability (CETSA) (gankyrin [2]): bind and thermally stabilize gankyrin
number of cells in the G0-G1 phase (HuH6 cells): significant increase
number of cells in the S phase (HuH6 cells): significant decrease
Rb and p53 levels (western blot) [3]: increase in both Rb and p53 levels
gankyrin levels (western blot) [3]: relatively constant
IC50 (HEK-293 cells): > 50 µM
effect on gankyrin secondary structure / 3D fold (CD spectra) (gankyrin [1]): decline in secondary structure content; also recorded: significant loss of gankyrin structural integrity
effect on ANKRA2 secondary structure / 3D fold (CD spectra) (ANKRA2): no alterations in secondary structure content; also recorded: no significant global structure change
